Test results from ChEMBL document CHEMBL1821594, “Synthesis and anticancer evaluation of novel 2-cyclopropylimidazo[2,1-b][1,3,4]-thiadiazole derivatives” (2011).

Columns and labels:
Format in all cases: functional
[1] = system: UACC-257; assay: Antitumor activity against human UACC257 cells after 48 hrs by SRB assay; conditions: UACC-257, 48 h
Procedure, shortened: (§1)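 NCI-60 protocol. Cells were grown in RPMI 1640 with 5% FBS and 2 mM L-glutamine, plated at 5000–40,000 cells/well, and preincubated 24 h at 37 °C, 5% CO2. Time-zero plates were TCA-fixed. Compounds were in DMSO and incubated 48 h. Fixation used cold TCA (final 16% for suspension SR; final 10% for adherent lines 2-7). Plates were stained with 0.4% SRB in 1% acetic acid, solubilized in 10 mM Tris base, and read at 515 nm. Percent growth was calculated from Tz, C and Ti.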

[2] = system: A549; assay: Antitumor activity against human A549 cells after 48 hrs by SRB assay; conditions: A549, 48 h
Procedure, shortened: (§2)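 Cells grown in RPMI 1640 with 5% FBS and 2 mM L-glutamine and seeded at 5000–40,000 cells/well according to doubling time. They were preincubated 24 h at 37 °C, 5% CO2, then exposed to DMSO-solubilized compound for 48 h. Adherent cells were fixed with cold TCA (10% final), suspension cells with 16% final. Stained with 0.4% SRB; absorbance at 515 nm. Percent growth calculated against time-zero and control plates.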

[3] = system: OVCAR-3; assay: Antitumor activity against human OVCAR3 cells after 48 hrs by SRB assay; conditions: OVCAR-3, 48 h; procedure, shortened: as §2
[4] = system: M14; assay: Antitumor activity against human M14 cells after 48 hrs by SRB assay; conditions: M14, 48 h; procedure, shortened: as §2
[5] = system: RPMI-8226; assay: Antitumor activity against human RPMI8226 cells after 48 hrs by SRB assay; conditions: RPMI-8226, 48 h; procedure, shortened: as §2
[6] = system: OVCAR-8; assay: Antitumor activity against human OVCAR8 cells after 48 hrs by SRB assay; conditions: OVCAR-8, 48 h; procedure, shortened: as §2
[7] = system: NCI-H226; assay: Antitumor activity against human NCI-H226 cells after 48 hrs by SRB assay; conditions: NCI-H226, 48 h; procedure, shortened: as §2
[8] = system: SK-MEL-28; assay: Antitumor activity against human SK-MEL-28 cells after 48 hrs by SRB assay; conditions: SK-MEL-28, 48 h; procedure, shortened: as §2
[9] = system: NCI-H522; assay: Antitumor activity against human NCI-H522 cells after 48 hrs by SRB assay; conditions: NCI-H522, 48 h; procedure, shortened: as §2
[10] = system: EKVX; assay: Antitumor activity against human EKVX cells after 48 hrs by SRB assay; procedure, shortened: as §2
[11] = system: OVCAR-5; assay: Antitumor activity against human OVCAR5 cells after 48 hrs by SRB assay; conditions: OVCAR-5, 48 h; procedure, shortened: as §2
[12] = system: RXF 393; assay: Antitumor activity against human RXF393 cells after 48 hrs by SRB assay; conditions: RXF 393, 48 h; procedure, shortened: as §2
[13] = system: SK-MEL-5; assay: Antitumor activity against human SK-MEL-5 cells after 48 hrs by SRB assay; conditions: SK-MEL-5, 48 h; procedure, shortened: as §2
[14] = system: KM12; assay: Antitumor activity against human KM12 cells after 48 hrs by SRB assay; conditions: KM12, 48 h; procedure, shortened: as §2
[15] = system: CAKI-1; assay: Antitumor activity against human Caki1 cells after 48 hrs by SRB assay; conditions: CAKI-1, 48 h; procedure, shortened: as §2
[16] = system: MDA-MB-468; assay: Antitumor activity against human MDA-MB-468 cells after 48 hrs by SRB assay; conditions: MDA-MB-468, 48 h; procedure, shortened: as §2
[17] = system: LOX IMVI; assay: Antitumor activity against human LOXIMVI cells after 48 hrs by SRB assay; procedure, shortened: as §2
[18] = system: NCI/ADR-RES; assay: Antitumor activity against human NCI/ADR-RES cells after 48 hrs by SRB assay; procedure, shortened: as §2
[19] = system: NCI-H322M; assay: Antitumor activity against human NCI-H322M cells after 48 hrs by SRB assay; procedure, shortened: as §2
[20] = system: NCI-H23; assay: Antitumor activity against human NCI-H23 cells after 48 hrs by SRB assay; conditions: NCI-H23, 48 h; procedure, shortened: as §2
[21] = system: HT-29; assay: Antitumor activity against human HT-29 cells after 48 hrs by SRB assay; conditions: HT-29, 48 h; procedure, shortened: as §2
[22] = system: A498; assay: Antitumor activity against human A498 cells after 48 hrs by SRB assay; conditions: A498, 48 h; procedure, shortened: as §2
[23] = system: SF-295; assay: Antitumor activity against human SF295 cells after 48 hrs by SRB assay; conditions: SF-295, 48 h; procedure, shortened: as §2
[24] = system: 786-0; assay: Antitumor activity against human 786-0 cells after 48 hrs by SRB assay; conditions: 786-0, 48 h; procedure, shortened: as §2
[25] = system: SF-268; assay: Antitumor activity against human SF268 cells after 48 hrs by SRB assay; conditions: SF-268, 48 h; procedure, shortened: as §2
[26] = system: SW-620; assay: Antitumor activity against human SW620 cells after 48 hrs by SRB assay; conditions: SW-620, 48 h; procedure, shortened: as §1
[27] = system: COLO 205; assay: Antitumor activity against human COLO205 cells after 48 hrs by SRB assay; conditions: COLO 205, 48 h; procedure, shortened: as §2
[28] = system: Malme-3M; assay: Antitumor activity against human MALME-3M cells after 48 hrs by SRB assay; procedure, shortened: as §2
[29] = system: T47D; assay: Antitumor activity against human T47D cells after 48 hrs by SRB assay; procedure, shortened: as §1
[30] = read-out: LC50 (the source's name)

Question: `Clc1ccc(-c2nc3sc(C4CC4)nn3c2Br)cc1` was tested. Which GI50 [1] did it give?
Answer: 4.14 µM

Question: And the TGI [1]?
Answer: > 100 µM

Question: What about the CC50 [1, 30] of the same molecule?
Answer: > 100 µM

Question: What about the GI50 [2] of the same molecule?
Answer: 7.42 µM

Question: What about the TGI [2] of the same molecule?
Answer: > 100 µM

Question: What about the CC50 [2, 30] of the same molecule?
Answer: > 100 µM

Question: And the GI50 [3]?
Answer: 4.63 µM

Question: What about the TGI [3] of the same molecule?
Answer: > 100 µM

Question: What about the CC50 [3, 30] of the same molecule?
Answer: > 100 µM

Question: What about the GI50 [4] of the same molecule?
Answer: 7.7 µM

Question: What about the TGI [4] of the same molecule?
Answer: > 100 µM

Question: And the CC50 [4, 30]?
Answer: > 100 µM

Question: And the GI50 [5]?
Answer: 3.22 µM

Question: And the TGI [5]?
Answer: > 100 µM

Question: What about the CC50 [5, 30] of the same molecule?
Answer: > 100 µM

Question: And the GI50 [6]?
Answer: 5.76 µM

Question: And the TGI [6]?
Answer: > 100 µM

Question: What about the CC50 [6, 30] of the same molecule?
Answer: > 100 µM

Question: What about the GI50 [7] of the same molecule?
Answer: 4.99 µM

Question: And the TGI [7]?
Answer: > 100 µM

Question: And the CC50 [7, 30]?
Answer: > 100 µM

Question: And the GI50 [8]?
Answer: 35.6 µM

Question: What about the TGI [8] of the same molecule?
Answer: > 100 µM

Question: What about the CC50 [8, 30] of the same molecule?
Answer: > 100 µM

Question: And the GI50 [9]?
Answer: 5.31 µM

Question: And the TGI [9]?
Answer: 55.4 µM

Question: What about the CC50 [9, 30] of the same molecule?
Answer: > 100 µM

Question: What about the GI50 [10] of the same molecule?
Answer: 5.22 µM

Question: And the TGI [10]?
Answer: > 100 µM

Question: And the CC50 [10, 30]?
Answer: > 100 µM

Question: And the GI50 [11]?
Answer: 31.9 µM

Question: What about the TGI [11] of the same molecule?
Answer: > 100 µM

Question: What about the CC50 [11, 30] of the same molecule?
Answer: > 100 µM

Question: And the GI50 [12]?
Answer: 2.93 µM

Question: What about the TGI [12] of the same molecule?
Answer: 14.8 µM

Question: What about the CC50 [12, 30] of the same molecule?
Answer: > 100 µM

Question: What about the GI50 [13] of the same molecule?
Answer: 2.17 µM

Question: What about the TGI [13] of the same molecule?
Answer: > 100 µM

Question: What about the CC50 [13, 30] of the same molecule?
Answer: > 100 µM

Question: And the GI50 [14]?
Answer: 3.77 µM

Question: And the TGI [14]?
Answer: > 100 µM

Question: What about the CC50 [14, 30] of the same molecule?
Answer: > 100 µM

Question: And the GI50 [15]?
Answer: 9.69 µM

Question: What about the TGI [15] of the same molecule?
Answer: > 100 µM

Question: And the CC50 [15, 30]?
Answer: > 100 µM

Question: What about the GI50 [16] of the same molecule?
Answer: 2.95 µM

Question: And the TGI [16]?
Answer: > 100 µM

Question: What about the CC50 [16, 30] of the same molecule?
Answer: > 100 µM

Question: What about the GI50 [17] of the same molecule?
Answer: 9.2 µM

Question: What about the TGI [17] of the same molecule?
Answer: > 100 µM

Question: What about the CC50 [17, 30] of the same molecule?
Answer: > 100 µM

Question: And the GI50 [18]?
Answer: 4.18 µM

Question: And the TGI [18]?
Answer: > 100 µM

Question: And the CC50 [18, 30]?
Answer: > 100 µM

Question: And the GI50 [19]?
Answer: 43.4 µM

Question: And the TGI [19]?
Answer: > 100 µM

Question: What about the CC50 [19, 30] of the same molecule?
Answer: > 100 µM

Question: And the GI50 [20]?
Answer: 5.1 µM

Question: And the TGI [20]?
Answer: > 100 µM

Question: What about the CC50 [20, 30] of the same molecule?
Answer: > 100 µM

Question: And the GI50 [21]?
Answer: 6.12 µM

Question: What about the TGI [21] of the same molecule?
Answer: > 100 µM

Question: What about the CC50 [21, 30] of the same molecule?
Answer: > 100 µM

Question: What about the GI50 [22] of the same molecule?
Answer: 30.8 µM

Question: What about the TGI [22] of the same molecule?
Answer: > 100 µM

Question: And the CC50 [22, 30]?
Answer: > 100 µM

Question: What about the GI50 [23] of the same molecule?
Answer: 5.04 µM

Question: What about the TGI [23] of the same molecule?
Answer: > 100 µM

Question: What about the CC50 [23, 30] of the same molecule?
Answer: > 100 µM

Question: And the GI50 [24]?
Answer: 13.6 µM

Question: What about the TGI [24] of the same molecule?
Answer: > 100 µM

Question: And the CC50 [24, 30]?
Answer: > 100 µM

Question: And the GI50 [25]?
Answer: 19.3 µM

Question: And the TGI [25]?
Answer: > 100 µM

Question: What about the CC50 [25, 30] of the same molecule?
Answer: > 100 µM

Question: And the GI50 [26]?
Answer: 6.88 µM

Question: What about the TGI [26] of the same molecule?
Answer: > 100 µM

Question: What about the CC50 [26, 30] of the same molecule?
Answer: > 100 µM

Question: And the GI50 [27]?
Answer: 7.23 µM

Question: What about the TGI [27] of the same molecule?
Answer: > 100 µM

Question: And the CC50 [27, 30]?
Answer: > 100 µM

Question: What about the GI50 [28] of the same molecule?
Answer: 8.79 µM

Question: What about the TGI [28] of the same molecule?
Answer: > 100 µM

Question: And the CC50 [28, 30]?
Answer: > 100 µM

Question: And the GI50 [29]?
Answer: 4.49 µM

Question: And the TGI [29]?
Answer: 73.5 µM

Question: And the CC50 [29, 30]?
Answer: > 100 µM
